Results from ChEMBL document CHEMBL4152221, “Synthesis and structure-activity relationship of furoquinolinediones as inhibitors of Tyrosyl-DNA phosphodiesterase 2 (TDP2)” (Eur J Med Chem, 2018).
Active and inactive are the calls of the source. No rule for the calls is given here.

Tests used:
[1] = molecular target: T1, Tyrosyl-DNA phosphodiesterase 2 (Homo sapiens, UniProt O95551); test: Inhibition of recombinant human TDP2 using TY18 (alpha-[32P]-cordycepin-3'-labeled) as substrate after 15 mins by PAGE analysis
T1 sequence (O95551 whole entry): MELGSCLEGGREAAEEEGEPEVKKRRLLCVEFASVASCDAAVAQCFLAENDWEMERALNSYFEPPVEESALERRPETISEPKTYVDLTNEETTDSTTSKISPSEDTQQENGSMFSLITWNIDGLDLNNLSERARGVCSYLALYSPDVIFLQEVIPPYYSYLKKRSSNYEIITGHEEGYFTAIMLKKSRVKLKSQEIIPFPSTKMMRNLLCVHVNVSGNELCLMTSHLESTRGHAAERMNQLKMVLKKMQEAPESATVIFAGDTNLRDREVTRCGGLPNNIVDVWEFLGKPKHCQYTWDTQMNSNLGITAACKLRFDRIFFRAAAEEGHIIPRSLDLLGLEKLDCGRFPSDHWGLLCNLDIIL
How it was run: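 32P-cordycepin-3'-labeled TY18 substrate at 1 nM with 25 pM recombinant human TDP2, 15 min at room temperature. Buffer: 50 mM Tris-HCl pH 7.5, 80 mM KCl, 5 mM MgCl2, 0.1 mM EDTA, 1 mM DTT, 40 μg/mL BSA, 0.01% Tween 20. Six or eight three-fold dilutions up to 111 μM. Gel densitometry; IC50 is mean ± SD of ≥3 independent experiments. Positive control: SV-163.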

[2] = molecular target: T1, Tyrosyl-DNA phosphodiesterase 2; test: Inhibition of human TDP2 expressed in TDP2 deficient chicken DT40 whole cell extracts using TY19 DNA as substrate after 15 mins by PAGE analysis
How it was run: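 Extract from 1×10^7 TDP2-knockout DT40 cells complemented with human TDP2, lysed 15 min on ice, spun at 12000 g for 10 min, stored at -80 °C. TY19 substrate at 1 nM with 5 μg/mL extract, ±inhibitor, 15 min at room temperature in LMP2 buffer. Gel densitometry. IC50 is mean ± SD of ≥3 independent experiments.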

[3] = molecular target: Tyrosyl-DNA phosphodiesterase 1 (Homo sapiens, UniProt Q9NUW8); test: Inhibition of recombinant TDP1 (unknown origin) at 111 uM using 5'-[32P]-labeled N14Y as substrate after 15 mins by PAGE analysis
How it was run: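 5'-32P-labeled N14Y (3'-phosphotyrosyl single-stranded oligo) at 1 nM with 10 pM recombinant TDP1, 15 min at room temperature. Three-fold dilutions up to 111 μM. Gels scanned and quantified by densitometry. Positive control: AM-8-3.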

Chain of Tyrosyl-DNA phosphodiesterase 1 (Q9NUW8 whole entry): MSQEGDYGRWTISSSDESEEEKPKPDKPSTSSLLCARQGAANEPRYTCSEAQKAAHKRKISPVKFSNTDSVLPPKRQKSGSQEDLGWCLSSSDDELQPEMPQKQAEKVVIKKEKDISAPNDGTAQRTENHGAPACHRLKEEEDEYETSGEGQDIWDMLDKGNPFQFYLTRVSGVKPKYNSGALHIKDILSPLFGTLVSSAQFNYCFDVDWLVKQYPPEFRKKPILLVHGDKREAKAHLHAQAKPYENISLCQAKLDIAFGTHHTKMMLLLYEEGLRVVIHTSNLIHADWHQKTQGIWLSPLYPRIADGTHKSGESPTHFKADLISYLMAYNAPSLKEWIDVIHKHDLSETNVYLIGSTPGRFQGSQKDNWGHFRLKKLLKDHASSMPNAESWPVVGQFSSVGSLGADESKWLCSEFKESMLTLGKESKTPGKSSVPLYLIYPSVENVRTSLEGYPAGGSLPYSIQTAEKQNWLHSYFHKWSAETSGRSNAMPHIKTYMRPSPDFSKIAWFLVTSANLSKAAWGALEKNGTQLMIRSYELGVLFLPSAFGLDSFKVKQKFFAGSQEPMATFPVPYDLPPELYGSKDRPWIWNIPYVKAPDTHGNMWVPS

IC50 [1] [µM] | IC50 [2] [µM] | inhibition [3] | Structure (SMILES)
43 | 38 | inactive | Cc1oc2c(c1C(=O)OCCC[n+]1ccc(N(C)C)cc1)C(=O)c1ncccc1C2=O
28 | 24 | inactive | Cc1oc2c(c1C(=O)OCC(F)(F)F)C(=O)c1ncccc1C2=O
51 | 37 | inactive | Cc1oc2c(c1C(=O)OCC(=O)O)C(=O)c1ncccc1C2=O
12 | 10 | inactive | Cc1oc2c(c1C(=O)Oc1cccc(C#N)c1)C(=O)c1ncccc1C2=O
31 | – | inactive | Cc1oc2c(c1C(=O)Oc1cccc(NC(=O)OC(C)(C)C)c1)C(=O)c1ncccc1C2=O
16 | 12 | inactive | Cc1oc2c(c1C(=O)Oc1cccc(N)c1)C(=O)c1ncccc1C2=O
> 111 | – | inactive | CCNC(=O)c1c(C)oc2c1C(=O)c1cccnc1C2=O
8.8 | 7.7 | inactive | Cc1oc2c(c1C(=O)Oc1cccnc1)C(=O)c1ncccc1C2=O
8.1 | 8.3 | inactive | Cc1oc2c(c1C(=O)Oc1cccc(-c3cn(CCCO)nn3)c1)C(=O)c1ncccc1C2=O
22 | 13 | inactive | Cc1oc2c(c1C(=O)OCCOCCO)C(=O)c1ncccc1C2=O
88 | – | inactive | Cc1oc2c(c1C(=O)Oc1ccc(NC(=O)OC(C)(C)C)cc1)C(=O)c1ncccc1C2=O
> 111 | > 111 | inactive | Cc1oc2c(c1C(=O)Oc1ccc3c(c1)OCO3)C(=O)c1ncccc1C2=O
32 | 24 | inactive | Cc1oc2c(c1C(=O)OCCC[n+]1ccccc1)C(=O)c1ncccc1C2=O
> 111 | > 111 | inactive | Cc1oc2c(c1C(=O)Oc1ccccc1C#N)C(=O)c1ncccc1C2=O
> 111 | – | inactive | Cc1oc2c(c1C(=O)Nc1cccc(Cl)c1)C(=O)c1cccnc1C2=O
> 111 | – | inactive | CCOC(=O)c1n[nH]c2c1C(=O)c1ncccc1C2=O

IC50 [1] [µM] | IC50 [2] [µM] | inhibition [3] | Structure (SMILES)
45 | 19 | inactive | Cc1oc2c(c1C(=O)OCCCCCO)C(=O)c1ncccc1C2=O
> 111 | – | inactive | CCOC(=O)c1c(C)[nH]c2c1C(=O)c1cccnc1C2=O
> 111 | – | inactive | Cc1oc2c(c1C(=O)Oc1ccc(C(=O)c3ccccc3)cc1)C(=O)c1ncccc1C2=O
66 | 72 | inactive | Cc1oc2c(c1C(=O)OCCc1cn(CCCO)nn1)C(=O)c1ncccc1C2=O
23 | 17 | inactive | COC(=O)[C@H](Cc1ccc(OC(=O)c2c(C)oc3c2C(=O)c2ncccc2C3=O)cc1)NC(C)=O
> 111 | – | inactive | Cc1cnc2c(c1)C(=O)c1occ(C)c1C2=O
15 | 13 | inactive | Cc1oc2c(c1C(=O)Oc1ccc(C#N)cc1)C(=O)c1ncccc1C2=O
11 | 7.5 | inactive | Cc1oc2c(c1C(=O)Oc1ccc(Cl)cc1)C(=O)c1ncccc1C2=O
10 | 14 | inactive | Cc1oc2c(c1C(=O)Oc1ccccc1Cl)C(=O)c1ncccc1C2=O
51 | – | inactive | Cc1oc2c(c1C(=O)Oc1ccc(OCCCN3CCOCC3)cc1)C(=O)c1ncccc1C2=O
14 | 13 | inactive | Cc1oc2c(c1C(=O)OCCC#N)C(=O)c1ncccc1C2=O
> 111 | – | inactive | Cc1oc2c(c1-c1nc3ccccc3o1)C(=O)c1ncccc1C2=O
36 | – | inactive | Cc1oc2c(c1C(=O)Oc1ccccc1NC(=O)OC(C)(C)C)C(=O)c1ncccc1C2=O
29 | 39 | inactive | Cc1oc2c(c1C(=O)Oc1ccccc1O)C(=O)c1cccnc1C2=O
> 111 | – | inactive | CCOC(=O)c1n[nH]c2c1C(=O)c1cccnc1C2=O

Structure (SMILES) | IC50 [1] [µM] | IC50 [2] [µM] | inhibition [3]
C#CCCOC(=O)c1c(C)oc2c1C(=O)c1ncccc1C2=O | 22 | 15 | inactive
Cc1oc2c(c1C(=O)OC[C@H](O)CO)C(=O)c1ncccc1C2=O | 50 | 15 | inactive
CCOC(=O)c1c(C)oc2c1C(=O)c1cccnc1C2=O | 43 | 54 | inactive
C=CC(=O)Nc1ccc(OC(=O)c2c(C)oc3c2C(=O)c2ncccc2C3=O)cc1 | 68 | – | inactive
CCOC(=O)c1c2c(n(C)c1C)C(=O)c1ncccc1C2=O | > 111 | – | inactive
Cc1oc2c(c1C(=O)Nc1ccccc1O)C(=O)c1ncccc1C2=O | > 111 | – | inactive
Cc1oc2c(c1C(=O)OCC(O)CO)C(=O)c1ncccc1C2=O (stereo not drawn) | 20 | 11 | inactive
CC(=O)c1c(C)oc2c1C(=O)c1cccnc1C2=O | > 111 | – | inactive
COc1ccc(NC(=O)c2c(C)oc3c2C(=O)c2ncccc2C3=O)cc1 | > 111 | – | inactive
Cc1oc2c(c1C(=O)Oc1ccc(Br)cc1)C(=O)c1ncccc1C2=O | 35 | 12 | inactive
Cc1oc2c(c1C(=O)Oc1ccc(S(C)(=O)=O)cc1)C(=O)c1ncccc1C2=O | 14 | 16 | inactive
Cc1oc2c(c1C(=O)Oc1cccc(-c3cn(CCC(=O)O)nn3)c1)C(=O)c1ncccc1C2=O [listing 1 of 3 here] | 50 | 28 | –
Cc1oc2c(c1C(=O)OCCc1ccccc1)C(=O)c1ncccc1C2=O | 53 | 24 | inactive
Cc1oc2c(c1C(=O)Nc1ccccc1)C(=O)c1ncccc1C2=O | > 111 | – | inactive
CC(=O)N1CCN(c2ccc(OC(=O)c3c(C)oc4c3C(=O)c3ncccc3C4=O)cc2)CC1 | 37 | 34 | inactive
COP(=O)(OC)c1c(C)oc2c1C(=O)c1cccnc1C2=O | 99 | – | inactive
Cc1oc2c(c1C(=O)OCCc1cn(CCC(=O)O)nn1)C(=O)c1ncccc1C2=O | 20 | 16 | inactive
Cc1oc2c(c1C(=O)Oc1ccc3ccccc3c1)C(=O)c1ncccc1C2=O | > 111 | – | inactive
Cc1oc2c(c1C(=O)Oc1ccc(N)cc1)C(=O)c1ncccc1C2=O | 19 | – | inactive
C=CC(=O)Nc1cccc(OC(=O)c2c(C)oc3c2C(=O)c2ncccc2C3=O)c1 | 71 | – | inactive
Cc1oc2c(c1C(=O)Oc1cccc(-c3cn(CCC(=O)O)nn3)c1)C(=O)c1ncccc1C2=O [listing 2 of 3 here] | – | – | inactive
C#Cc1cccc(OC(=O)c2c(C)oc3c2C(=O)c2ncccc2C3=O)c1 | 43 | 13 | inactive
Cc1oc2c(c1C(=O)Oc1cccc(Cl)c1)C(=O)c1ncccc1C2=O | 14 | 11 | inactive
CCNC(=O)c1c(C)oc2c1C(=O)c1ncccc1C2=O | > 111 | – | inactive
COC(=O)c1c(C)oc2c1C(=O)c1ncccc1C2=O | 26 | 12 | inactive
Cc1oc2c(c1C(=O)Nc1cccc(Cl)c1)C(=O)c1ncccc1C2=O | > 111 | – | inactive
COP(=O)(OC)Oc1ccc(OC(=O)c2c(C)oc3c2C(=O)c2ncccc2C3=O)cc1 | 31 | – | inactive
Cc1oc2c(c1C(=O)Oc1cccc(-c3cn(CCC(=O)O)nn3)c1)C(=O)c1ncccc1C2=O [listing 3 of 3 here] | 22 | 13 | –
COP(=O)(OC)c1c(C)oc2c1C(=O)c1ncccc1C2=O | > 111 | – | inactive
COP(=O)(CCOC(=O)c1c(C)oc2c1C(=O)c1ncccc1C2=O)OC | 9 | 17 | inactive
